By MIC is commonly meant the smallest concentration in the dilution series that meets the test's criterion for growth inhibition. A low value points to inhibition by little substance. By AUC(0-inf) is commonly meant the area under the concentration-time curve extrapolated to infinity. As a reminder, the Vd is a proportionality between amount in the body and measured concentration, not a real space. Higher therefore signals extensive tissue distribution. In general, Cmax refers to the maximum level reached in the sampled fluid or tissue. Broadly, the Tmax is the time from dosing to the highest level. One may read the IC50 as the concentration that gives 50% inhibition.

In brackets after ≈: the same amount, converted by molar mass. A value given as a limit tells only on which side of the number the result lay.

The values below come from article PMC3985699 (Journal of the American Chemical Society, 2014).

Data set [1] concerns S. aureus. Nature of the data set: Initial antibacterial screen of in silico hits. It is filed as cell-based, Staphylococcus aureus. As to conditions: initial screening of in silico hits.
Data set [2] deals with E. faecium. The experiment in a line: Initial antibacterial screen of in silico hits. It is filed as cell-based, Enterococcus faecium. As to conditions: initial screening of in silico hits.
For data set [3], the system named is S. aureus ATCC 29213. The experiment in a line: MIC by microdilution. It is filed as cell-based. The settings on record: Staphylococcus aureus, ATCC29213. An outline of the steps:
(§1)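 S. aureus was tested by CLSI broth microdilution in cation-adjusted Mueller Hinton II broth, final inoculum 5 × 10⁵ CFU/mL, 35 °C, read after 16–20 or 20–24 h; oxacillin was tested with 2% NaCl. MIC was the lowest concentration without visible growth, in triplicate. For ATCC 29213, inocula of 5 × 10⁶ and 5 × 10⁷ CFU/mL were also tested.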
In general terms: Broth dilution looks for growth in wells or tubes with falling amounts of substance.

In data set [4] the test system is S. aureus ATCC 27660. The experiment in a line: MIC by microdilution. The settings on record: Staphylococcus aureus, ATCC27660. It is filed as cell-based. An outline of the steps:
as §1

Data set [5] concerns S. aureus NRS100 (COL). The experiment in a line: MIC by microdilution. The settings on record: Staphylococcus aureus. It is filed as cell-based. An outline of the steps: as §1
Data set [6] concerns S. aureus NRS119. Nature of the data set: MIC by microdilution. It is filed as cell-based. The settings on record: Staphylococcus aureus. In a few lines: as §1
Data set [7] relates to S. aureus NRS120. Nature of the data set: MIC by microdilution. It is filed as cell-based. The settings on record: Staphylococcus aureus. An outline of the steps: as §1
The test system of data set [8] is S. aureus VRS1. The experiment in a line: MIC by microdilution. It is filed as cell-based. As to conditions: Staphylococcus aureus, MRSA. An outline of the steps:
as §1

In data set [9] the test system is S. aureus VRS2. The experiment in a line: MIC by microdilution. It is filed as cell-based. The settings on record: Staphylococcus aureus, MRSA. An outline of the steps:
as §1

Data set [10] has as its system S. epidermis ATCC 35547. The experiment in a line: MIC by microdilution. It is filed as cell-based. An outline of the steps: (§2)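 CLSI broth microdilution in cation-adjusted Mueller Hinton II broth, final inoculum 5 × 10⁵ CFU/mL. Plates incubated at 35 °C and read after 16–20 or 20–24 h depending on species. MIC taken as the lowest concentration with no visible growth. All determinations in triplicate.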

Data set [11] concerns S. hemolyticus ATCC 29970. The experiment in a line: MIC by microdilution. The settings on record: Streptococcus pyogenes, ATCC29970. It is filed as cell-based.
Data set [12] has as its system S. oralis ATCC 9811. The experiment in a line: MIC by microdilution. As to conditions: Streptococcus oralis, ATCC9811. It is filed as cell-based. In a few lines:
(§3)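 Streptococcal MICs came from CLSI broth microdilution in cation-adjusted Mueller Hinton II broth with 5% lysed horse blood. Final inoculum 5 × 10⁵ CFU/mL, incubation at 35 °C, read after 16–20 or 20–24 h depending on species. MIC was the lowest concentration without visible growth, determined in triplicate.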

Data set [13] has as its system S. pyogenes ATCC 49399. The experiment in a line: MIC by microdilution. It is filed as cell-based. As to conditions: Streptococcus pyogenes, ATCC49399. In a few lines:
as §3

The subject of data set [14] is E. faecalis ATCC 29212. Nature of the data set: MIC by microdilution. It is filed as cell-based. The settings on record: Enterococcus faecalis, ATCC29212. In a few lines:
as §2

The test system of data set [15] is E. faecalis 201 (Van S). The experiment in a line: MIC by microdilution. It is filed as cell-based. As to conditions: Enterococcus faecalis. In a few lines:
as §2

In data set [16] the test system is E. faecium 119–39A (Van S). Nature of the data set: MIC by microdilution. It is filed as cell-based. The settings on record: Enterococcus faecium. In a few lines:
as §2

Data set [17] deals with E. faecium 106 (Van R). The experiment in a line: MIC by microdilution. It is filed as cell-based. As to conditions: Enterococcus faecium. In a few lines: as §2
The subject of data set [18] is E. faecium NCTC 7171. The experiment in a line: MIC by microdilution. It is filed as cell-based. The settings on record: Enterococcus faecium, NCTC7171. An outline of the steps:
as §2

Data set [19] in a line: Hemolysis assay. It is filed as cell-based, horse. The settings on record: horse, washed red blood cells from horse whole blood.
Data set [20] is described as follows: Pharmacokinetics in mice. It is filed as in vivo. In a few lines: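 Female ICR mice received a single 50 mg/kg dose, either iv in 10% DMSO/25% Tween-80/65% water or po by gavage (n = 3 per time point). Terminal blood was taken at 2 min–24 h after iv and 0.5–48 h after po, then centrifuged for plasma. Plasma was precipitated with acetonitrile containing internal standard and analysed by C18 UPLC-ESI(+)-MRM against calibration curves in blank mouse plasma.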

For data set [21], the system named is S. aureus ATCC 27660 (MRSA). Nature of the data set: Mouse peritonitis infection model. It is filed as in vivo, Staphylococcus aureus. As to conditions: mice, antibiotic 3 vs 4. An outline of the steps: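 Female ICR mice (6–8 weeks, 17–20 g) were infected intraperitoneally with 0.5 mL MRSA ATCC 27660 at 5 × 10⁷ CFU/mL in 5% mucin. The inoculum was grown in brain heart infusion and adjusted to OD540 0.5. A single oral gavage dose was given 1 h post-infection (n = 6/group), with linezolid 10 mg/kg as positive control. Survival was monitored over 2 days.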

Data set [22] relates to peptidoglycan synthesis of S. aureus. The experiment in a line: Macromolecular synthesis assay, D-[2,3-3H]-alanine incorporation. It is filed as cell-based, Staphylococcus aureus. As to conditions: S. aureus ATCC 29213, logarithmic phase; 0.25 and 0.5 μg/mL. An outline of the steps:
(§4)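 Mid-exponential S. aureus ATCC 29213 in brain heart infusion was labelled with 1 μCi/mL ³H-precursor for 10 min at 37 °C before test compound addition (0.25, 0.5 μg/mL). Controls: ciprofloxacin (thymidine), rifampicin (uridine), tetracycline (leucine), fosfomycin (alanine). Samples every 20 min up to 2 h, precipitated in 20% cold TCA, filtered, scintillation-counted. Triplicates, repeated at least twice; % inhibition versus control.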

Data set [23] deals with RNA synthesis (transcription) of S. aureus. The experiment in a line: Macromolecular synthesis assay, [5-3H]-uridine incorporation. It is filed as cell-based, Staphylococcus aureus. As to conditions: S. aureus ATCC 29213, logarithmic phase; 0.25 and 0.5 μg/mL. In a few lines:
as §4

In data set [24] the test system is protein synthesis (translation) of S. aureus. Nature of the data set: Macromolecular synthesis assay, L-[4,5-3H]-leucine incorporation. It is filed as cell-based, Staphylococcus aureus. The settings on record: S. aureus ATCC 29213, logarithmic phase; 0.25 and 0.5 μg/mL. In a few lines:
as §4

The subject of data set [25] is DNA synthesis (replication) of S. aureus. Nature of the data set: Macromolecular synthesis assay, [methyl-3H]-thymidine incorporation. As to conditions: S. aureus ATCC 29213, logarithmic phase; 0.25 and 0.5 μg/mL. It is filed as cell-based, Staphylococcus aureus. In a few lines:
as §4

Data set [26] relates to T7 polymerase transcription of the dacB gene encoding E. coli PBP4. The experiment in a line: In vitro transcription assay. As to conditions: 0.5, 5, 50 and 160 μg/mL, 2 h at 37 °C. It is filed as biochemical. An outline of the steps:
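Template was pET24a carrying E. coli K12 dacB without the 90-bp signal-peptide region, linearized with XhoI, 2 μL at 0.5 μg/μL per reaction. Run with a T7 transcription kit, test compound or negative control, then iced. DNaseI (37 °C, 15 min) and EDTA with 65 °C for 10 min followed. Transcripts diluted 30-fold and run on a 1% denaturing formaldehyde gel in MOPS pH 7.0.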

Data set [27] relates to E. coli S30 extract coupled transcription and translation system. Nature of the data set: In vitro transcription/translation assay. The settings on record: concentrations of up to 160 μg/mL (80-fold above the MIC). It is filed as biochemical. In a few lines: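 The coupled system used the E. coli S30 extract (circular DNA) with a pUC19 lacZ template. Test compound was added at 0.5, 5, 50 and 160 μg/mL alongside a negative control. Reactions ran 2 h at 37 °C and were stopped on ice for 5 min. β-Galactosidase was quantified by o-nitrophenyl-β-D-galactoside hydrolysis, read at 420 nm against a standard curve.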

Data set [28] has as its target purified recombinant PBP2a (Staphylococcus aureus, UniProt P07944). Nature of the data set: Continuous spectrophotometric PBP2a inhibition assay with nitrocefin. It is filed as biochemical, MRSA.
Setting [29] is: ICR, mouse, plasma, iv, 50 mg/kg.
[30] abbreviates: female, ICR, mouse, plasma, po, 50 mg/kg.

purified recombinant PBP2a, sequence (P07944 whole entry): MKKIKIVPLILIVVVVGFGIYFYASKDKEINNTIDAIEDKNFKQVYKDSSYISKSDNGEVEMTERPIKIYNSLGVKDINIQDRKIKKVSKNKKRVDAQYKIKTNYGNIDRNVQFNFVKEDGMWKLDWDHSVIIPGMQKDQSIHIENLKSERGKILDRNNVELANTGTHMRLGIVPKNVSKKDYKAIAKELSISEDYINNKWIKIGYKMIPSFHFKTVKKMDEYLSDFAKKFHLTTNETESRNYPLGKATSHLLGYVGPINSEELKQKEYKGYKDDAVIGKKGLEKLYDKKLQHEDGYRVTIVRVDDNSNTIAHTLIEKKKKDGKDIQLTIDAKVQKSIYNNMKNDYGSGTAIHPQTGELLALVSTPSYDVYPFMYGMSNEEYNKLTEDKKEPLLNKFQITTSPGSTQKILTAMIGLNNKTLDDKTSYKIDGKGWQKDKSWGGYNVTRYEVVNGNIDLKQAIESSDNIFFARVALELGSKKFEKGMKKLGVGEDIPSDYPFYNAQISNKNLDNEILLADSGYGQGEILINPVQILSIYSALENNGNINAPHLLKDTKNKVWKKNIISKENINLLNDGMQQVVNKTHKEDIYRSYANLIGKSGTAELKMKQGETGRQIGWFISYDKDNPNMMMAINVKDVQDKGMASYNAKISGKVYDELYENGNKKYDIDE

As for `Fc1ccc(-c2nc(-c3ccc(Oc4ccc(C(F)(F)F)cc4)cc3)no2)cc1` [Compound 1, 5-(4-Fluorophenyl)-3-(4-(4-(trifluoromethyl)phenoxy)phenyl)-1,2,4-oxadiazole], the “MIC (in words)” value in data set [1] and in data set [2] was “poor but reproducible MIC” each time.

Take `Oc1ccc(-c2nc(-c3ccc(Oc4ccc(C(F)(F)F)cc4)cc3)no2)cc1` [Compound 3, 4-(3-(4-(4-(Trifluoromethyl)phenoxy)phenyl)-1,2,4-oxadiazol-5-yl)phenol]: the MIC in data set [3], in data set [4], in [5], in [6], in data set [7] and in [8] was 2 µg/mL (≈ 5.02 µM) each time. The minimal inhibitory concentration (MIC) in [9] was 2 µg/mL (≈ 5.02 µM); in data set [10], 2 µg/mL (≈ 5.02 µM); in data set [11], 2 µg/mL (≈ 5.02 µM); in [12] it was 32 µg/mL (≈ 80.3 µM); in data set [13] it was above 32 µg/mL; in data set [14], 2 µg/mL (≈ 5.02 µM). In addition, the minimal inhibitory concentration (MIC) in [15] amounted to 2 µg/mL (≈ 5.02 µM); in data set [16] it was 1 µg/mL (≈ 2.51 µM); in [17] it was 2 µg/mL (≈ 5.02 µM); in data set [18] it was 2 µg/mL (≈ 5.02 µM). The molecule also registered a hemolysis at 1 h, 64 μg/mL in data set [19] of 3%. Further, the AUC(0-inf) is 44200 ng·h/mL in data set [20] (setting [29]) and 43700 ng·h/mL in data set [20] (setting [30]). This molecule also had a distribution volume (Vd) in data set [20] (setting [29]) of 0.37 L/kg. In data set [20] (setting [30]), this molecule gave a peak concentration (Cmax) of 2500 ng/mL. The Tmax in [20] (setting [30]) amounted to 2 h. Besides, in data set [20] (mice, 50 mg/kg iv, compound 3 vs compound 2, compound 4 vs compound 3), the “higher systemic exposure relative to comparator compound” value is recorded as 2 fold. Also, the “volume of distribution (in words)” value in data set [20] (mice, single 50 mg/kg iv) was “moderate volume of distribution”. For the same molecule, the “efficacy following po dosing (comparison)” value in data set [21] is “superior efficacy”. The “inhibition of peptidoglycan synthesis” value in data set [22] is on record as “inhibited peptidoglycan synthesis”. Further, the inhibition of transcription entry in data set [23] is listed as “did not inhibit”. Also, in [24], the inhibition of translation entry was “did not inhibit”. Besides, in data set [25], the “inhibition of replication (DNA synthesis)” value is listed as “did not inhibit”. Besides, the “effect on dacB mRNA band intensities” value in data set [26] was “no effect”. Further, the “effect on β-galactosidase formation” value in [27] is listed as “no effect”. In [28], the half-maximal inhibitory concentration (IC50) is 20.1 µM.
